Experimental data as given in ChEMBL document CHEMBL1127576, “Inhibition of human immunodeficiency virus type 1 replication by phosphonoformate- and phosphonoacetate-2',3'-dideoxy-3'-thiacytidine conjugates” (J Med Chem, 1994).

Legend:
[1] = Therapeutic index was measured as concentration required to cause 50% death of uninfected MT-4- cells to IC50 concentration required to inhibit syncytia formation by 50% in HIV-1 infected MT-4 cells; assay type: cell-based, MT4; details: human, uninfected MT-4 cells and HIV-1 infected MT-4 cells; read-out: TI
How it was run: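 Ratio of ID50 to IC50. ID50: uninfected MT-4 cells (2 × 10⁵), three replicate cultures, with graded analogue concentrations; viability by trypan blue exclusion 6 days after drug addition; ID50 is the concentration killing 50% of cells. IC50: 50% inhibition of syncytia in HIV-1-infected MT-4 cells (1 h infection, 37 °C), scored microscopically at day 5.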

[2] = test system: MT4; experiment: (§1) Concentration required to inhibit syntica formation by 50% in HIV-1 infected MT-4 cells; assay type: functional, cell-based; details: Homo sapiens
How it was run: (§2)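 MT-4 cells (3 × 10⁵) infected with diluted HIV-1 for 1 h at 37 °C, washed three times, then cultured with inhibitor. Syncytia were counted by inverted light microscopy 5 days post-infection. IC50 was the concentration giving 50% inhibition of syncytia formation without cell toxicity.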

[3] = test system: MT4; experiment: as §1; assay type: ADME, cell-based; details: Homo sapiens; how it was run: as §2

| SMILES | selectivity ratio [1] | IC50 [2] | IC50 [3] |
| --- | --- | --- | --- |
| Nc1ccn([C@@H]2CS[C@H](CO)O2)c(=O)n1 [LAMIVUDINE] | 1000 | 100 nM | – |
| CCOP(=O)(OCC)C(=O)OCC1OC(n2ccc(NC(C)=O)nc2=O)CS1 (stereo unspecified) | 350 | 300 nM | – |
| CCOP(=O)(CC(=O)OCC1OC(n2ccc(N)nc2=O)CS1)OCC (stereo unspecified) | 50 | 10000 nM | – |
| CC(=O)Nc1ccn(C2CSC(COC(=O)P(=O)(O)O)O2)c(=O)n1 (stereo unspecified) | 500 | 200 nM | – |
| Nc1ccn(C2CSC(COC(=O)CP(=O)(O)O)O2)c(=O)n1 (stereo unspecified) | 300 | 1000 nM | – |
| CCOP(=O)(CC(=O)Nc1ccn(C2CSC(CO)O2)c(=O)n1)OCC (stereo unspecified) | 100 | 5000 nM | – |
| Nc1ccn(C2CSC(COP(=O)(O)C(=O)O)O2)c(=O)n1 (stereo unspecified) | 10 | 100000 nM | – |
| O=C(CP(=O)(O)O)Nc1ccn(C2CSC(CO)O2)c(=O)n1 (stereo unspecified) | 10 | – | 100000 nM |
